# HTRA1 inhibitor – HTRA1 serine protease inhibitors, primary screen, biochemical, fluorescence polarization, HTS | Q92743 | recombinant HTRA1, FP-rhodamine activity-based probe | inhibition, % at 5.96 µM | 340,000 compounds, 0.5% hits | AID 504803, 2011; in the data active means inhibition above about 36%;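 further: 0% = enzyme with DMSO and 100% = wells lacking enzyme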
# Tn7 DDE FP – inhibitors of Tn7 peptide binding to fibrin DD(E), primary screen, biochemical, fluorescence polarization, human fibrin, Tn7 probe; Fibrinogen beta chain (Homo sapiens), P02675; FP displacement of FITC-Tn7 peptide from fibrin DD(E); 0% = median of compound wells per plate; inhibition, % at 8.3 µM; 370,000 compounds, 0.13% hits; AID 720508, 2013;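 active means inhibition above the mean of compounds falling within the control limits plus 3 SD of them, cut at about 14% in these data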;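 further: 0% = plate median of compound wells and 100% = 10 µM Aha-Tn7 peptide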
# Target sequence (P02675 whole entry, looked up): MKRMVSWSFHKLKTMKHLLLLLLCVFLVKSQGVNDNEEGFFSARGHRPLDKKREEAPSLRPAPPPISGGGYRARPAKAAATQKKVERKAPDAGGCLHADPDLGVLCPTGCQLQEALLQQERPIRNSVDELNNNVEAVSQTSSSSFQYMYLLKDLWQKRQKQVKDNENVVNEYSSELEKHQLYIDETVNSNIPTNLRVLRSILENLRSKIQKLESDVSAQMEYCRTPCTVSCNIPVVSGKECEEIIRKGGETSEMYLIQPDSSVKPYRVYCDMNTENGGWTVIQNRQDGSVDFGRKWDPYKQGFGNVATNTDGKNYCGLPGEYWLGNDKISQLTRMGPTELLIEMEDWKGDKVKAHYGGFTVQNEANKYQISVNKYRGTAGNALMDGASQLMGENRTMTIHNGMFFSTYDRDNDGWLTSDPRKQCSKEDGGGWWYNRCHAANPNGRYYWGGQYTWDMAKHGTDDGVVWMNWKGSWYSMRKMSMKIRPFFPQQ
#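 Assay system: Human fibrin DD(E) protein | Medium: Tris buffer with calcium and detergent, pH 7.8 | Reagent: 0.1 µM fluorescent Tn7 | Compound dosing: Single point at 8.3 µM | Times: 10 min preincubation, 3 h with tracer, room temperature | Detection: Fluorescence polarization of the labelled Tn7 tracer | Controls: Aha-Tn7 high control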
# TCR CD3 inh – inhibitors of human TCR-CD3 interaction, primary screen, biochemical, fluorescence, TAMRA-labeled TCR probe; inhibition, % at 9.4 µM; T-cell receptor (TCR); 360,000 compounds, 0.37% hits;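 further: recombinant mutant TCR 2C K166C tagged with TAMRA read by polarization; 0% = receptor in buffer alone and 100% = receptor with positive control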
# SIAE inh – human SIAE inhibitors, primary screen, biochemical, fluorescence polarization, FP-Rh probe, 1536-well HTS; SIAE FP-Rh probe binding; inhibition, % at 9.66 µM; 370,000 compounds, 0.69% hits; AID 1053197, 2014;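 active means inhibition above a cutoff: mean of compounds within the control limits plus 3 SD of those, cut at about 17% in these data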;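 further: 0% = plate median of compound wells and 100% = probe without SIAE protein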
# mABHD4 FP – ABHD4 inhibitors, primary screen, biochemical, fluorescence polarization, mouse. inhibition, % at 8.92 µM. AID 720543, 2013. purified mABHD4, FP-Rh probe fluorescence polarization. 370,000 compounds, 0.54% hits;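 active means inhibition exceeding the mean over every tested compound plus 3 SD, cut at about 30% in these data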;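 further: 0% = plate median of compound wells and 100% = S159A mutant with DMSO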
# Target sequence (Q8VD66 whole entry, looked up): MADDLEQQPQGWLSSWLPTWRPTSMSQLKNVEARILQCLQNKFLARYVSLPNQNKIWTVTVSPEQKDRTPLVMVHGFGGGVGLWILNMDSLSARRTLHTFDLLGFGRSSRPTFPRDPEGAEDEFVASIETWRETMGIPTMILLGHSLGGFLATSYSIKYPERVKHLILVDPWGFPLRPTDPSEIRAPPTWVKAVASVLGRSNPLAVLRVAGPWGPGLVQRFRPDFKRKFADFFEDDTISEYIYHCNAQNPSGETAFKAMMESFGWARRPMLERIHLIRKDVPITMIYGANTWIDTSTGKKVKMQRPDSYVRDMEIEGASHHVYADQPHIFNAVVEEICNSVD
#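 System: mouse ABHD4 enzyme, wild type / Medium: HEPES pH 7.0, NaCl, Pluronic buffer / Reagent: FP-Rh activity-based fluorescent probe / Control set: S159A mutant high control, sample median low control / Detection: fluorescence polarization with parallel and perpendicular emission, 525/598 nm / Schedule: 45 min + 60 min at 25 °C / Compound dosing: 8.92 µM, single dose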
# Tn6 DDE FP – inhibitors of Tn6 peptide binding to fibrin DD(E), primary screen, biochemical, fluorescence polarization, human fibrin, Tn6 probe | 370,000 compounds, 0.21% hits | inhibition, % at 8.3 µM | Fibrin DD(E) TRITC-Tn6 fluorescence polarization displacement | Fibrinogen beta chain (Homo sapiens), P02675 | AID 720509, 2013;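 active means inhibition above a per-campaign cutoff: mean of compounds within control limits plus 3 SD, cut at about 15% in these data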;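 further: 0% = median of all compound wells on the plate and 100% = blocking peptide control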
# HTRA1 conf – HTRA1 protease inhibitors, retest, confirmation, biochemical, fluorescence polarization; shares compounds with HTRA1 inhibitor; recombinant HTRA1, FP-rhodamine activity-based probe; inhibition, % at 5.96 µM; 1,600 compounds, 66% hits;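 active means mean inhibition over three repeats above a set limit taken from the earlier primary screen, cut at about 37% in these data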;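 further: 0% = HTRA1 with DMSO and 100% = wells lacking HTRA1; inhibitors block probe binding so polarization drops and inhibition rises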
# BSA TAMRA ctr – compounds interfering with TAMRA-BSA probe, counter-screen for TCR-CD3 interaction inhibitor project, biochemical, fluorescence, TAMRA-labeled BSA; shares compounds with TCR CD3 inh; AID 652035, 2013; TAMRA-labeled BSA probe fluorescence counterscreen; 1,200 compounds, 10% hits; inhibition, % at 9.4 µM; in the data active means inhibition above about 23%;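 further: 0% = buffer low control and 100% = reference high control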
# TCR-CD3 inh conf – TCR-CD3 interaction inhibitors, retest, confirmation, biochemical, fluorescence, TAMRA-labeled TCR probe; shares compounds with TCR CD3 inh; TAMRA-labeled TCR probe fluorescence binding assay; inhibition, % at 9.4 µM; 1,200 compounds, 48% hits
# DDE Tn6 FP ctr – DD(E)-Tn6 binding inhibition, counter-screen; 680 compounds, 2% hits; inhibition, % at 8.3 µM; shares compounds with Tn6 DDE FP; Fibrin DD(E), TRITC-Tn6 fluorescence polarization displacement; 0% = median of compound wells, not DMSO;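 active means inhibition above the mean of test compounds lying between the control limits plus 3 SD of those, cut at about 14% in these data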;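 further: 0% = median of compound wells and 100% = wells with Aha-Tn7 blocking peptide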
# Tn6 DDE conf – inhibitors of Tn6 peptide binding to fibrin DD(E), confirmation, biochemical, fluorescence polarization, human fibrin, Tn6 probe; shares compounds with Tn6 DDE FP; FP displacement of TRITC-Tn6 peptide from DD(E); 0% = per-plate median of test wells; inhibition, % at 8.3 µM; 680 compounds, 10% hits;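 active means inhibition above the mean of compounds lying within the control limits plus 3 SD, cut at about 16% in these data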;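 further: 100% = high control wells holding a competing inhibitor peptide at 10 µM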
# ABHD4 confirm – ABHD4 inhibitors, retest, confirmation, biochemical, fluorescence polarization, mouse; shares compounds with mABHD4 FP; purified mABHD4, FP-Rh probe fluorescence polarization; inhibition, % at 8.92 µM; 1,800 compounds, 55% hits; AID 720658, 2013;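 active means mean inhibition across replicates above the hit cutoff set in the primary screen, cut at about 30% in these data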;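 further: 0% = wild-type ABHD4 with DMSO and 100% = catalytically dead S159A mutant with DMSO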
# SIAE inh conf – human SIAE inhibitors, retest, confirmation, biochemical, fluorescence polarization, FP-Rh probe, triplicate | shares compounds with SIAE inh | SIAE FP-Rh activity-based probe | inhibition, % at 9.66 µM | 2,300 compounds, 13% hits;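 active means mean inhibition of the replicates above the hit cutoff set in the primary screen, cut at about 17% in these data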;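 further: 0% = SIAE with DMSO and probe and 100% = probe without SIAE; inhibitors lower polarization as more probe stays unbound to SIAE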
# The depositor's hits bear a star; · = no result given. Sampled rows, rich in hits. Any-hit rate of the full collection: about 1.8%. Unless noted, no stated cut-off is given here; in the data, active means inhibition above about 19%; inactive means the rest.
SMILES,HTRA1 inhibitor,Tn7 DDE FP,TCR CD3 inh,SIAE inh,mABHD4 FP,Tn6 DDE FP,HTRA1 conf,ABHD4 confirm,SIAE inh conf,others
O=C(Nc1ccc2ccccc2c1)NC1CCCCN(Cc2cccc(Cl)c2)C1=O (configuration not stated),·,-2.5,·,-6.7,6.3,-5.2,·,·,·,
Cc1ccccc1C(=O)Nc1cccc(C(=O)N/N=C/c2cc(Cl)cc([N+](=O)[O-])c2O)c1,41.9*,4.9,45.4*,27.9*,36.6*,9.7,49.9*,48.8*,1.7,BSA TAMRA ctr=-6.3;TCR-CD3 inh conf=55.7*
Cc1cc2cc(CNC(=O)c3ccco3)ccc2n1C,4.7,-5.2,30.6*,6.3,6.8,26.8*,·,·,·,BSA TAMRA ctr=4.2;TCR-CD3 inh conf=8.3;DDE Tn6 FP ctr=6.5;Tn6 DDE conf=-0.1
Cc1ccc(C(C)C)c(OCc2ccc(C(=O)N/N=C/c3ccc(O)c(O)c3)cc2)c1,63.2*,2.2,-0.8,25.8*,18.1,3.1,55.9*,·,-14.0,
COc1ccc(C(=O)OCCN2CCN(C3CN(Cc4cn(Cc5cccc(C)c5)nn4)S(=O)(=O)C3)CC2)cc1OC (configuration not stated),·,-4.1,·,-1.1,4.3,11.1,·,·,·,
Cc1ccc2oc(C(=O)Nc3ccc(S(=O)(=O)Nc4onc(C)c4C)cc3)c(C)c2c1,2.6,-2.5,1.6,-9.5,4.8,-4.6,·,·,·,
Cc1cc2cc(CNC(=O)Nc3ccc(Cl)c(Cl)c3)ccc2n1C,40.8*,-12.1,72.3*,33.3*,37.9*,96.0*,13.2,-11.7,-8.7,BSA TAMRA ctr=3.1;TCR-CD3 inh conf=5.5;DDE Tn6 FP ctr=-0.2;Tn6 DDE conf=34.7*
O=C(NCc1ccc(F)c(F)c1)C1CCCN(c2nc3ccccc3o2)C1 (configuration not stated),·,0.2,·,-2.2,-4.9,-10.3,·,·,·,
Cc1ccc2[nH]c(C)c(/C=N/Nc3nc4ccccc4s3)c2c1,49.4*,-2.6,3.2,40.6*,31.3*,-8.6,53.2*,43.4*,16.6,
Cc1ccc(S(=O)(=O)NCc2ccc3c(c2)cc(C)n3C)cc1,40.3*,-6.8,42.2*,28.5*,59.7*,71.1*,10.9,0.8,2.9,BSA TAMRA ctr=5.6;TCR-CD3 inh conf=6.2;DDE Tn6 FP ctr=3.5;Tn6 DDE conf=-0.6
Nc1ccc(O)c2c1C(=O)c1ccccc1C2=O,88.2*,2.0,42.9*,55.0*,86.5*,130.0*,95.8*,73.8*,53.8*,BSA TAMRA ctr=23.6*;TCR-CD3 inh conf=27.2*;DDE Tn6 FP ctr=7.5;Tn6 DDE conf=102.5*
COc1ccc(N)c2c1C(=O)c1ccccc1C2=O,37.9*,2.5,3.6,20.5*,43.5*,72.0*,34.2,1.3,11.9,DDE Tn6 FP ctr=4.2;Tn6 DDE conf=57.6*
O=C(NCCN1CCC(Cc2ccccc2)CC1)C1CCCN(S(=O)(=O)c2ccc(Cl)s2)C1 (configuration not stated),·,-0.2,·,4.2,14.2,-2.4,·,·,·,
CN(C)CCOC(=O)Cc1ccc(Cl)cc1,-4.3,0.0,-5.0,5.7,-0.4,-0.1,·,·,·,
O=C(O)/C=C\C(=O)Nc1ccc(N2CCN(c3cccc(Cl)c3)CC2)cc1,52.2*,2.9,21.0*,25.5*,41.7*,3.0,40.2*,20.8,1.5,BSA TAMRA ctr=0.3;TCR-CD3 inh conf=3.8
CC(N=Cc1cc([N+](=O)[O-])ccc1O)c1ccccc1 (configuration not stated),1.5,0.4,-1.1,7.1,7.1,-8.9,·,·,·,
CCOc1ccc(-n2c(SCC(=O)Nc3ccc(S(=O)(=O)Nc4nccs4)cc3)nnc2-c2ccco2)cc1,·,-4.3,·,-23.0,-27.4,-8.8,·,·,·,
O=C(CSc1nnc2ccccn12)NC(=O)c1cccc([N+](=O)[O-])c1,-5.7,0.3,-3.1,-0.3,7.1,-1.4,·,·,·,
COc1ccccc1NC(=O)CN1C(=O)C(C)Oc2ccccc21 (configuration not stated),1.1,1.2,-0.3,-2.1,-2.3,2.3,·,·,·,
O=C1C=C(O)c2c(O)cc(O)c(O)c2C1=O,77.8*,2.1,63.5*,50.6*,84.0*,2.2,55.9*,56.9*,10.0,BSA TAMRA ctr=-3.0;TCR-CD3 inh conf=64.2*
Clc1ccc(C2Nc3cccc4cccc(c34)N2)c(Cl)c1,54.4*,-6.0,-2.9,20.3*,30.2*,-0.2,24.2,32.5*,6.1,
COc1cccc(NC(=O)CN(C)C(=O)/C=C/c2cn(-c3ccccc3)nc2-c2ccc(OC)c(OC)c2)c1,-109.5,-0.9,15.8,-80.7,-85.2,-1.6,·,·,·,
COc1ccc(/C=N/NC(=O)c2cnccn2)cc1O,-3.0,-9.8,4.2,0.9,-5.3,4.8,·,·,·,
COc1ccc(C(C)=O)c(OC(=O)c2ccc(OC)c(OC)c2)c1,0.7,-1.1,2.0,2.4,-6.4,-7.5,·,·,·,
Cc1ccccc1NC(=O)COC(=O)CN1C(=O)NC(C)(C)C1=O,2.1,2.2,5.4,-1.4,-8.0,0.6,·,·,·,
CN(C)c1ccc2nc3ccc(=O)cc-3sc2c1,58.3*,3.0,145.2*,82.2*,113.3*,146.1*,78.5*,55.7*,68.5*,BSA TAMRA ctr=122.9*;TCR-CD3 inh conf=103.3*;DDE Tn6 FP ctr=-7.0;Tn6 DDE conf=69.9*

# Screening data from PubChem BioAssay.
